According to ChEMBL document CHEMBL3826936, “Alkyne-substituted diminazene as G-quadruplex binders with anticancer activities” (Eur J Med Chem, 2016):
Calls of active or inactive are those of the source. The calls are words filed in the database; no cut-off is given here.

Assays:
[1] = Binding affinity to 5'-FAM/3'-TAMRA labeled c-kit2 26-mer G-quadruplex DNA (unknown origin) assessed as change in melting temperature at 4 uM after 12 hrs by TR-FRET assay
Procedure, shortened: (§1)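 Dual-labeled FAM/TAMRA oligos diluted to 800 nM in 60 mM potassium cacodylate (pH 7.2), annealed 10 min at 85 °C and cooled to room temperature. Mixed 1:1 with ligand at […] in the same buffer. Equilibrated at least 12 h at 4 °C. ΔT1/2 taken as melting temperature with minus without ligand, in triplicate, averaged.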

MDA-MB-231 [2] = experiment: Binding affinity to c-MYC G-quadruplex DNA in human MDA-MB-231 cells assessed as inhibition of c-MYC protein expression at 19.5 uM incubated for 24 hrs by Western blot analysis relative to control; assay type: cell-based
Procedure, shortened: (§2)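 MDA-MB-231 cells, grown in DMEM with 10% heat-inactivated FBS at 37 °C and 5% CO2, exposed for 6 or 24 h; DMSO vehicle as comparator. Cells harvested, PBS-washed, lysed in RIPA with protease inhibitors. Blots probed with c-MYC antibody (1:1000) and HRP anti-rabbit IgG (1:10,000), β-actin as loading control. Densitometry given as percent of vehicle at each time point.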

[3] = target: Telomerase reverse transcriptase (Homo sapiens) (UniProt O14746); experiment: Inhibition of telomerase activity in human MDA-MB-231 cells using amplifour TS primer at 12.4 uM preincubated for 72 hrs followed by primer addition measured after 30 mins by fluorescence plate reader analysis relative to control; assay type: cell-based
Procedure, shortened: (§3)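 MDA-MB-231 seeded at 2 × 10^5 cells per T-25 flask the evening before, then treated with vehicle or compound for 48 or 72 h. Harvested cells lysed in CHAPS buffer with RNase inhibitor, 30 min on ice; supernatant kept after 12,000 × g spin. TRAPeze XL fluorescence assay used 1000 cell-equivalents, 30 min at 30 °C; TPG units from product/internal-standard ratio; inhibition relative to untreated cells.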

[4] = Antiproliferative activity against human bone marrow cells assessed as cell viability at 20 uM after 72 hrs by WST-1 assay relative to control; assay type: cell-based; details: read-out: Activity
Procedure, shortened: (§4)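 Cells seeded in 96-well plates the afternoon before treatment, at numbers keeping them in log-phase growth; about 18 h later, compounds semi-serially diluted in DMSO then growth medium and added. Incubation 72 h, then WST-1 added and plates read after 4 more hours at 37 °C. GI50 derived from curve fits; viability expressed relative to DMSO control.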

MDA-MB-231 [5] = experiment: Binding affinity to c-MYC G-quadruplex DNA in human MDA-MB-231 cells assessed as inhibition of c-MYC protein expression at 19.5 uM incubated for 6 hrs by Western blot analysis relative to control; assay type: cell-based; procedure, shortened: as §2
[6] = Binding affinity to c-kit1 22-mer G-quadruplex DNA (unknown origin) at 150 uM incubated for 2 hrs by 1H NMR method
[7] = Binding affinity to 5'-FAM/3'-TAMRA labeled k-RAS21R 21-mer G-quadruplex DNA (unknown origin) assessed as change in melting temperature at 4 uM after 12 hrs by TR-FRET assay; procedure, shortened: as §1
[8] = Binding affinity to 8-bp AT rich duplex DNA (unknown origin) at 150 uM incubated for 2 hrs by 1H NMR method
[9] = Stabilization of c-MYC pu27 G-quadruplex DNA (unknown origin) assessed as inhibition of Taq polymerase-mediated polymerization/extension of Pu27 and Pu27rev oligomers at 100 uM preincubated for 6 hrs followed by Taq polymerase addition by PCR stop assay
[10] = Binding affinity to c-MYC2345 G-quadruplex DNA (unknown origin) at 150 uM incubated for 2 hrs by 1H NMR method
[11] = Antiproliferative activity against human OVCAR3 cells after 72 hrs by WST-1 assay; assay type: functional; details: OVCAR-3, 72 h; procedure, shortened: as §4
[12] = Antiproliferative activity against human MCR5A cells assessed as cell viability at 20 uM after 72 hrs by WST-1 assay relative to control; assay type: cell-based; details: read-out: Activity; procedure, shortened: as §4
[13] = Binding affinity to 5'-FAM/3'-TAMRA labeled c-MYC 22-mer G-quadruplex DNA (unknown origin) at 4 uM in presence of 26-mer duplex DNA by TR-FRET assay
[14] = Binding affinity to 5'-FAM/3'-TAMRA labeled 26-mer duplex DNA (unknown origin) assessed as change in melting temperature at 4 uM after 12 hrs by TR-FRET assay
[15] = Binding affinity to 5'-FAM/3'-TAMRA labeled c-MYC 22-mer G-quadruplex DNA (unknown origin) assessed as change in melting temperature at 4 uM after 12 hrs by TR-FRET assay; procedure, shortened: as §1
MDA-MB-231 [16] = experiment: Antiproliferative activity against human MDA-MB-231 cells after 72 hrs by WST-1 assay; assay type: functional; details: MDA-MB-231, 72 h; procedure, shortened: as §4
[17] = target: Telomerase reverse transcriptase (Homo sapiens) (UniProt O14746); experiment: Inhibition of telomerase activity in human MDA-MB-231 cells using amplifour TS primer at 12.4 uM preincubated for 48 hrs followed by primer addition measured after 30 mins by fluorescence plate reader analysis relative to control; assay type: cell-based; procedure, shortened: as §3
[18] = Stabilization of c-MYC template Pu27-13,14 mutant DNA (unknown origin) assessed as inhibition of Taq polymerase-mediated polymerization/extension of Pu27-13,14 mutant and Pu27rev oligomers at 100 uM preincubated for 6 hrs followed by Taq polymerase addition by PCR stop assay
[19] = Binding affinity to 5'-FAM/3'-TAMRA labeled F21T 21-mer G-quadruplex DNA (unknown origin) assessed as change in melting temperature at 4 uM after 12 hrs by TR-FRET assay; procedure, shortened: as §1
[20] = Stabilization of c-MYC template Pu27 mutant DNA (unknown origin) assessed as inhibition of Taq polymerase-mediated polymerization/extension of Pu27 mutant and Pu27rev oligomers at 1 to 100 uM preincubated for 6 hrs followed by Taq polymerase addition by PCR stop assay
[21] = Antiproliferative activity against human PC3 cells after 72 hrs by WST-1 assay; assay type: functional; details: PC-3, 72 h; procedure, shortened: as §4
[22] = target: Telomerase reverse transcriptase (Homo sapiens) (UniProt O14746); experiment: Inhibition of telomerase activity in human MDA-MB-231 cells using amplifour TS primer preincubated for 48 to 72 hrs followed by primer addition measured after 30 mins by fluorescence plate reader analysis relative to control; assay type: cell-based
Procedure, shortened: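 MDA-MB-231 cells, 2 × 10⁵ per T-25 flask, were treated the next morning with vehicle or compound at 0.5×, 1×, 2× or 4× GI50. After 48 or 72 h they were lysed in CHAPS buffer with RNase inhibitor on ice for 30 min. Lysate (1000 cell-equivalents) went into a fluorescent TRAP reaction at 30 °C for 30 min. TPG units were taken against an internal standard, and inhibition was expressed relative to untreated cells.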

MDA-MB-231 [23] = experiment: Binding affinity to c-MYC G-quadruplex DNA in human MDA-MB-231 cells assessed as inhibition of c-MYC protein expression at 22.3 uM incubated for 6 hrs by Western blot analysis relative to control; assay type: cell-based
Procedure, shortened: (§5)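 MDA-MB-231 cells were grown in DMEM with 10% heat-inactivated FBS at 37 °C and 5% CO2, then treated with DMSO vehicle or compound for 2, 6 or 24 h. Cells were washed in PBS and lysed in RIPA buffer with protease inhibitors. Blots were probed with anti-c-MYC (1:1000) and HRP anti-rabbit IgG (1:10,000), with β-actin as loading control. Band density is given as percent of vehicle at each time point.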

[24] = target: Telomerase reverse transcriptase (Homo sapiens) (UniProt O14746); details: MDA-MB-231, 25 uM
[25] = Stabilization of c-MYC Pu27 G-quadruplex DNA (unknown origin) assessed as inhibition of Taq polymerase-mediated polymerization/extension of Pu27 and Pu27rev oligomers at 25 uM preincubated for 6 hrs followed by Taq polymerase addition by PCR stop assay
Procedure, shortened: (§6)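 Each 25 µL PCR mix held 1x buffer, 5 µM template (Pu27, Pu27-13,14 or Pu-mutant) and 5 µM Pu27rev, plus ligand at various concentrations, and was held at 4 °C for 6 h. Then 200 µM dNTPs and 5 U Taq were added. Cycling: 94 °C 3 min, then 20 cycles of 94 °C 30 s, 58 °C 30 s and 72 °C 30 s. Reactions without compound served as control.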

[26] = Stabilization of c-MYC template Pu27-13,14 mutant DNA (unknown origin) assessed as inhibition of Taq polymerase-mediated polymerization/extension of Pu27-13,14 mutant and Pu27rev oligomers at 10 uM preincubated for 6 hrs followed by Taq polymerase addition by PCR stop assay; procedure, shortened: as §6
MDA-MB-231 [27] = experiment: Binding affinity to c-MYC G-quadruplex DNA in human MDA-MB-231 cells assessed as inhibition of c-MYC protein expression at 22.3 uM incubated for 24 hrs by Western blot analysis relative to control; assay type: cell-based; procedure, shortened: as §5
[28] = Stabilization of c-MYC template Pu27 mutant DNA (unknown origin) assessed as inhibition of Taq polymerase-mediated polymerization/extension of Pu27 mutant and Pu27rev oligomers at 10 uM preincubated for 6 hrs followed by Taq polymerase addition by PCR stop assay; procedure, shortened: as §6
[29] = target: Telomerase reverse transcriptase (Homo sapiens) (UniProt O14746); details: MDA-MB-231, 25 uM; remark: listed apart in the source
MDA-MB-231 [30] = experiment: Binding affinity to c-MYC G-quadruplex DNA in human MDA-MB-231 cells assessed as inhibition of c-MYC protein expression at 111.5 uM incubated for 24 hrs by Western blot analysis relative to control; assay type: cell-based; procedure, shortened: as §5
MDA-MB-231 [31] = experiment: Cytotoxicity against human MDA-MB-231 cells assessed as reduction in cell viability at 27.25 uM after 24 hrs by […]; details: mda-mb-231, 24 h
[32] = Antiproliferative activity against human bone marrow cells after 72 hrs by WST-1 assay; assay type: cell-based, Bone marrow cell
Procedure, shortened: (§7)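 Cells seeded the afternoon before treatment at densities giving log-phase growth; about 18 h later compounds, semi-serially diluted in DMSO then growth medium, were added. After 72 h WST-1 was added, with a further 4 h at 37 °C before plate reading. GI50 values were calculated from the curves. NBM was grown in RPMI; MCR5A was handled per ATCC.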

MDA-MB-231 [33] = experiment: Binding affinity to c-MYC G-quadruplex DNA in human MDA-MB-231 cells assessed as inhibition of c-MYC protein expression at 27.25 uM incubated for 24 hrs by Western blot analysis relative to control; assay type: cell-based; procedure, shortened: as §2
MDA-MB-231 [34] = experiment: Binding affinity to c-MYC G-quadruplex DNA in human MDA-MB-231 cells assessed as inhibition of c-MYC protein expression at 27.25 uM incubated for 6 hrs by Western blot analysis relative to control; assay type: cell-based; procedure, shortened: as §2
[35] = target: Telomerase reverse transcriptase (Homo sapiens) (UniProt O14746); experiment: Inhibition of telomerase activity in human MDA-MB-231 cells using amplifour TS primer at 11 uM preincubated for 48 to 72 hrs followed by primer addition measured after 30 mins by fluorescence plate reader analysis relative to control; assay type: cell-based; procedure, shortened: as §3
[36] = Antiproliferative activity against human MCR5A cells after 72 hrs by WST-1 assay; assay type: cell-based; procedure, shortened: as §7

Chain of Telomerase reverse transcriptase (Homo sapiens) (O14746 whole entry): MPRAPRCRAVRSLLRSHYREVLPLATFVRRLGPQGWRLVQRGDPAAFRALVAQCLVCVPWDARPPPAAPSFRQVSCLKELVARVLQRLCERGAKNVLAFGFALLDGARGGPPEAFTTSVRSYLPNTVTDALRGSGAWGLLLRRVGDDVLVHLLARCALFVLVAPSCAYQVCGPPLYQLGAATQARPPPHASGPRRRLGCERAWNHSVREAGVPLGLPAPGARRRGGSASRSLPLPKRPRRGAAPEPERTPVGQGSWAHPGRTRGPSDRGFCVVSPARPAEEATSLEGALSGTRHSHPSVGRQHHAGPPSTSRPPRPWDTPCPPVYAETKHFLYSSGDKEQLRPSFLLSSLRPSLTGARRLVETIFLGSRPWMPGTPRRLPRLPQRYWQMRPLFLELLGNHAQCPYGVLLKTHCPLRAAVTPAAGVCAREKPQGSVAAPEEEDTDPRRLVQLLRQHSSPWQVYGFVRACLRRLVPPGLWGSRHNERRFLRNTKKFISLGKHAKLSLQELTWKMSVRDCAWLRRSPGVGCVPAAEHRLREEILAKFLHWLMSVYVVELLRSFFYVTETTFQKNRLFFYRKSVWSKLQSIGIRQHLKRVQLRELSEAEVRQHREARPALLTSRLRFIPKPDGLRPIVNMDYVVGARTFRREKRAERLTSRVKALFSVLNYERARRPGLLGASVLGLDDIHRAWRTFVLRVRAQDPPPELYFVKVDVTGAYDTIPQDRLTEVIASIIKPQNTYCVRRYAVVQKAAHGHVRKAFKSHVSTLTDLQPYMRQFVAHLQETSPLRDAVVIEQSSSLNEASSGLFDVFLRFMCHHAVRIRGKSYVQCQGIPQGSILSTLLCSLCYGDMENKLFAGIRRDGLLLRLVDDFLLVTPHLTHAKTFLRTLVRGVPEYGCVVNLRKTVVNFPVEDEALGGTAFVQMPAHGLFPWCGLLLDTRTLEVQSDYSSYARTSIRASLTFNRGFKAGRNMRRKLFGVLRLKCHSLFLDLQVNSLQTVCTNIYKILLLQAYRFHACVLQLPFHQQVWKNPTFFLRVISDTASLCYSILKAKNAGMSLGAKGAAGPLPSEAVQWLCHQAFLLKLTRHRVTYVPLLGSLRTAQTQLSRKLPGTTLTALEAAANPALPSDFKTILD

Compound	ΔTm [1]	Activity [6]	ΔTm [7]	Activity [8]	inhibition [9]	Activity [10]	GI50 [11]	Activity [13]	ΔTm [14]	ΔTm [15]	GI50 (MDA-MB-231 [16])	inhibition [18]	ΔTm [19]	inhibition [20]	GI50 [21]	inhibition [22]	other results
N=C(N)c1ccc(/N=N/Nc2ccccc2C#Cc2ccc(F)cc2)cc1	5.12 °C	Active	2.7 °C	inactive	Active	Active	9.5 µM	inactive	< 5 °C	8.8 °C	6.2 µM	inactive	< 5 °C	inactive	7.4 µM	–	inhibition (MDA-MB-231 [2]): 100%; inhibition [3]: 30%; viability at 72 h, 20 µM [4]: ≥ 75%; inhibition (MDA-MB-231 [5]): inactive; viability at 72 h, 20 µM [12]: ≥ 75%; inhibition [17]: 20%
C[n+]1ccc(-c2c3nc(c(-c4cc[n+](C)cc4)c4ccc([nH]4)c(-c4cc[n+](C)cc4)c4ccc([nH]4)c(-c4cc[n+](C)cc4)c4nc2C=C4)C=C3)cc1	–	–	46.7 °C	–	–	–	–	–	< 5 °C	24.1 °C	–	–	< 5 °C	–	–	Dose-dependent effect	inhibition (MDA-MB-231 [23]): 40%; inhibition [24]: 60%; inhibition [25]: Active; inhibition [26]: Active; inhibition (MDA-MB-231 [27]): 92%; inhibition [28]: Active; inhibition [29]: 80%; inhibition (MDA-MB-231 [30]): 100%
N=C(N)c1ccc(/N=N/Nc2cccc(C#Cc3ccc(F)cc3)c2)cc1	5.67 °C	Active	6.9 °C	inactive	Active	Active	5 µM	inactive	< 5 °C	8.6 °C	5.5 µM	inactive	< 5 °C	inactive	5.3 µM	Dose-dependent effect	Activity (MDA-MB-231 [31]): Toxic; GI50 at 72 h [32]: 5.6 µM; inhibition (MDA-MB-231 [33]): 67%; inhibition (MDA-MB-231 [34]): 40%; inhibition [35]: < 50%; GI50 at 72 h [36]: 8.3 µM
